Sampled rows, rich in hits. Any-hit rate of the full collection: about 3%.
Hep lipid drop: hepatic lipid droplet formation modulation; AML12 mouse hepatocytes, oleate lipid droplets, BODIPY imaging; inhibition, % at 6.5 µM; 240,000 compounds, 0.4% hits; AID 1656;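 active = lipid droplet intensity inhibited by at least 50%, with more than 500 cells counted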
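Technique: fluorescence imaging, 20x objective, two fields per well / Assay system: AML12 hepatocytes (mouse) / Measure: % inhibition of lipid droplet signal / Doses: 6.5 µM single-point dosing / Incubation: overnight exposure / Reagent: 100 µM oleic acid challenge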
NPR2 activator: GC-B (human) receptor activation. P20594. HEK293-GC-B cells, CNP EC30, cGMP TR-FRET; 0% at EC30 CNP, 100% saturating CNP. activation, % at 10 µM. 370,000 compounds, 0.11% hits;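 active = activation at 10 µM reaching about 35% in either raw or pattern-adjusted values, limit read from the data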
aDG glyco act: increases alpha dystroglycan glycosylation | Pro5-aDG cells, alpha-DG glycosylation AlphaScreen (IIH6); 0% Pro5, 100% B10-LARGE cell signal | activation, % at 10 µM | 360,000 compounds, 0.22% hits | AID 624168;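 active = activation of at least 8% versus controls, or a plate z-score of at least 8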;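 note: Pro5 are CHO cells carrying HIG-tagged alpha-DG that lacks glycosylation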
NPR1 activator: GC-A (human) enzyme activation | P16066 | HEK293 GC-A cells, cGMP TR-FRET, EC30 ANP; 0% at EC30 ANP, 100% saturating ANP | activation, % at 10 µM | 370,000 compounds, 0.14% hits | AID 1671463; in the data active = activation above about 40%
JMJD2C inh: blocks human GASC-1 demethylase activity; Q9H3R0; GST-JMJD2C(1-420) H3K9me3 demethylation, DELFIA europium; inhibition, % at 2.35 µM; 330,000 compounds, 0.069% hits; AID 2099;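 active = more than half of a compound's replicate wells show inhibition beyond 50%, single wells judged on their own value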;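 note: signal counts dimethyl H3K9 product captured on neutravidin plate; 0% = median of DMSO wells and 100% = 0.3 times that DMSO median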
NR3A LBD binder: modulates the human NR3A ligand-binding domain; 340,000 compounds, 2.5% hits; Tm shift relative to glycine control, % at 25 µM; NR3A LBD differential scanning fluorimetry, Tm shift; 0% = protein alone, 100% = glycine-bound protein; AID 1259313;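 active = melting temperature shift of at least 10% of the positive control shift, at one fixed dose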
* hit, by the source's call; / = not tested or not shown.

SMILES | Hep lipid drop | NPR2 activator | aDG glyco act | NPR1 activator | JMJD2C inh | NR3A LBD binder
Cc1ccc(Cn2ncc(Cl)c(Cl)c2=O)cc1 | -6 | -4 | 0 | 5 | 8 | 0
CCOc1cc(/C=C2/NC(=O)N(Cc3ccccc3F)C2=O)ccc1O | 22 | -1 | 0 | 7 | 12 | 30*
C[C@@H]1C=CCCO[C@]12C(=O)N(Cc1ccccc1C(F)(F)F)c1ccccc12 | / | -2 | / | -3 | / | /
CC(CC(=O)c1ccc(F)cc1)N1CCN(c2ccccc2)CC1 (stereo not drawn) | / | 1 | 0 | 63* | / | -4
O=C(Nc1ccc(O)cc1)c1c(O)c2c([nH]c1=O)CCCC2 | 6 | 0 | 0 | -5 | -15 | 15*
FC(F)Sc1ccc(NC(=S)NC2CCC(NC(=S)Nc3ccc(SC(F)F)cc3)CC2)cc1 (stereo not drawn) | 1 | 7 | 0 | 2 | 9 | 17*
Cc1occc1C(=O)N1CCN(c2ccccc2)CC1 | -5 | 2 | 0 | 1 | -2 | 12*
CCN(C(=O)COC(=O)/C=C/c1cccc([N+](=O)[O-])c1)c1c(N)n(Cc2ccccc2)c(=O)[nH]c1=O | / | 3 | 0 | 5 | -6 | -1
Cc1ccc(C(=O)N(C)Cc2nc3ccccc3c(=O)[nH]2)cc1NC(=O)c1ccco1 | / | -2 | 0 | 0 | 9 | -1
CCOC(=O)C(=O)NC12CC3CC(CC(C3)C1)C2 | 0 | 0 | 0 | 3 | -2 | 11*
O=C1c2ccc(-c3ccc(F)cc3OCc3ccccc3)cc2S(=O)(=O)c2cccc(C(=O)N3CCN(c4ncc(Br)cn4)CC3)c21 | / | 3 | 0 | 1 | / | -4
Cc1ccc(S(=O)(=O)N/N=C/c2ccc(O)cc2O)cc1[N+](=O)[O-] | 25 | 3 | 0 | 1 | 8 | 0
CCOC(=O)c1sc(=S)n(C)c1NC(=O)c1ccccc1C | -3 | 1 | 0 | 7 | 2 | 14*
COc1cc(/C=N/N=C(/N)c2nonc2N)cc(Br)c1OCc1ccccc1C | -10 | 2 | 0 | 0 | 6 | 15*
CCOc1ccc(NC(=O)CN(C)CC(=O)Nc2ccccc2SC)cc1OCC | 0 | 2 | 0 | -2 | 5 | 18*
COc1ccc(-c2nc(CCl)cs2)cc1 | 5 | -3 | 0 | -2 | 11 | 0
Cc1cc(C)cc(N(CC(=O)NCc2ccc(F)cc2)C(=O)c2snc(C(N)=O)c2N)c1 | -2 | -6 | 0 | -12 | -3 | 11*
O=C(Nc1nc2ncccn2c1-c1ccc(F)cc1)C1CC1 | / | -2 | / | 4 | / | /
Cc1cc(N2CCN(C(=O)OC(C)(C)C)C[C@@H]2C)ccc1N1CCN(Cc2ccccc2)[C@@H](C)C1 | / | 6 | / | 3 | / | /
O=c1c2ccccc2c(-c2ccc(O)cc2)nn1-c1cccc(C(F)(F)F)c1 | -48 | 9 | 0 | 5 | 1 | 25*
CCOC(=O)/C(C#N)=C1/C=CN(c2ccccc2)C=N1 | / | -3 | 0 | -5 | 13 | 14*
COc1ccc(/C=C/C(=O)Nc2ccc3c(c2)CCC3)cc1OC | 9 | -4 | 0 | -5 | 2 | -4
Cc1ccc(C)c(-n2c(SCC(=O)Nc3nonc3C)nnc2-c2ccoc2C)c1 | / | -8 | 0 | -5 | -2 | 0
CC(=O)NC1CCCCN(Cc2ccc(Cl)cc2)C1=O (stereo not drawn) | / | 1 | / | 1 | / | /
O=C(C1CCCN1S(=O)(=O)c1cccs1)N1CCc2ccccc2C1 (stereo not drawn) | / | -7 | / | 1 | / | /
SMILES | Hep lipid drop | NPR2 activator | aDG glyco act | NPR1 activator | JMJD2C inh | NR3A LBD binder
CCOC(=O)c1ccc(-c2ccc(/C=N/NC(=O)CN(c3ccccc3Br)S(C)(=O)=O)o2)cc1 | 4 | -8 | 1 | 2 | -3 | 12*
Cc1ccc(S(=O)(=O)/N=C2\SC(CC(=O)Nc3ccc(F)cc3)C(=O)N2c2ccccc2)cc1 (stereo not drawn) | -45 | -6 | 0 | 3 | -2 | 9
CCC(NC(=O)c1ccc2c(c1)c(C)c(C)n2Cc1ccc(-c2ccccc2C#N)cc1)c1ccccc1 (stereo not drawn) | / | 2 | / | 0 | / | /
Cc1cc(OC(C)CCN2CCC(C(O)(c3ccccc3)c3ccccc3)CC2)ccc1Br (stereo not drawn) | / | -2 | / | -20 | / | /
CC(C)=CCc1c2c(c3occ(-c4ccc(O)c(O)c4)c(=O)c3c1O)C=CC(C)(C)O2 | / | -6 | -1 | -10 | / | 27*
Cc1c(N=C2C=C(Br)C(=O)C(Br)=C2)c(=O)n(-c2ccccc2)n1C | -1 | 1 | 0 | -9 | / | -4
CC(C)OCCCN(C)C1CCN(S(=O)(=O)c2csc(C(N)=O)c2)CC1 | 2 | 5 | 0 | 1 | 18 | 0
CCCCOC(=O)C1CN(c2ccccc2)N=C1C(C)=O (stereo not drawn) | 1 | -1 | 0 | 4 | -9 | 0
O=C(/C=C/c1ccccc1Cl)Nc1ccccc1 | 19 | -2 | 0 | -3 | 1 | 20*
COc1cc2c(cc1OC)CN(C(=O)CSc1n[nH]c(N)n1)CC2 | 8 | 3 | 0 | 2 | 54* | -1
O=C(Nc1cccc(C(=O)O)c1)Nc1ccc2c(c1)OCO2 | -3 | -3 | 0 | 2 | 3 | 24*
O=C(Nc1cc([N+](=O)[O-])ccc1O)c1cccc(C(=O)Nc2cc([N+](=O)[O-])ccc2O)c1 | -1 | -10 | 0 | 2 | 8 | 25*
COc1ccc(Cc2n[nH]c(=S)n2NC(=O)Nc2ccc(Cl)c(Cl)c2)cc1 | 10 | -5 | 0 | -2 | / | 15*
COCCCNC(=O)C[C@H]1C[C@@]2(C(=O)OC)C(=C[C@H](COCc3ccccc3)O[C@@H]2C)N(Cc2ccc(Cl)cc2Cl)C1=O | / | 0 | / | -4 | / | /
FC(F)(F)c1cc(CCN2C(=S)NC[C@@H]2Cc2ccccc2)cc(C(F)(F)F)c1 | -4 | -3 | 0 | -3 | -2 | 13*
C=CCN1C(=O)[C@@H](CC(=O)N2CCSCC2)[C@]2(C(=O)OCC)CCCCC/C=C/12 | / | 7 | / | -1 | / | /
O=S(=O)(NCc1ccncc1)c1ccc(Br)s1 | -4 | 3 | 8.9* | 3 | 8 | -1
CCCN(CC(=O)Nc1ccccc1C)C(=O)CSc1ccccc1C | / | 4 | 0 | -2 | 0 | 0

Screening results (PubChem)
